Data set [1] in a line: melting temperature; fluorescence melt of hairpins on a sequencing array, two-state fit, raised by 9.35 °C to match UV melts. Conditions: sodium 0.088 M. The method, boiled down: (§1)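 In 50 mM Na-HEPES pH 8.0 containing 25 mM NaCl, hairpins from the library on a sequenced MiSeq flow cell were imaged for Cy3 fluorescence at 2.5 °C steps up to 60 °C, with Cy3 and quencher oligos annealed. After normalisation to pre-quench Cy3 and to control constructs, two-state fits with bootstrapping gave melting temperature and folding enthalpy. Four replicates were combined by inverse-variance weighting, and fitted temperatures were shifted up by 9.35 °C to match UV melts.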

Data set [2] in a line: folding enthalpy; higher = less favourable; fluorescence melt of hairpins on a sequencing array, two-state fit. Conditions: sodium 0.088 M. The method, boiled down:
as §1

With GTTTCTGAAAAGAAAC ((((((....)))))), in data set [1], the Tm is 50.2 °C. Moreover, in data set [2], the folding enthalpy is -37 kcal/mol.

As to GTTTGAGCGAAAGCTAAC (((..(((....)))))), in data set [1], the Tm stood at 31.1 °C. The folding enthalpy in data set [2] was -10.5 kcal/mol.

On to GTTTGAGGAAACTCAAAC (((((((....))))))), for which, in data set [1], the Tm stood at 55.8 °C. Moreover, the folding enthalpy in data set [2] is -36.8 kcal/mol.

For GTTTGCGAAAGCATAAAC ((((((....)))..))), the Tm in data set [1] was found to be 31.5 °C. Besides, the folding enthalpy in data set [2] was -13 kcal/mol.

Consider GTTTGCGGAAACGTAAGC (.((.((....)).)).), for which the Tm in data set [1] turned out to be 33 °C. In data set [2], the folding enthalpy was -22 kcal/mol.

With GTTTGCGGAAACGTGAAC (((..((....))..))), the Tm in data set [1] came to 41.2 °C. The folding enthalpy in data set [2] is -30.7 kcal/mol.

Consider GTTTGGACGAAAGTCAAC (((..(((....)))))), for which the Tm in data set [1] was 34.7 °C. In data set [2], the folding enthalpy was -12.7 kcal/mol.

Take GTTTGGGGAAACCTGAAC (((..((....))..))): in data set [1], the Tm turned out to be 32 °C. The folding enthalpy in data set [2] was -16 kcal/mol.

For GTTTGGGGAAACTCAAGC (.(((.(....).))).), the Tm in data set [1] is 27.1 °C. Besides, in data set [2], the folding enthalpy was -12.2 kcal/mol.

GTTTGTGGAAACATAAAC ((((.((....)).)))): the Tm in data set [1] worked out at 39.6 °C. The folding enthalpy in data set [2] was -22.8 kcal/mol.

On to GTTTGTGGAAACATGAAC (((..((....))..))), for which, in data set [1], the Tm was found to be 31.6 °C. Also, the folding enthalpy in data set [2] was -21.9 kcal/mol.

As to GTTTTACGAAAGTAAAC (((.(((....)))))), the Tm in data set [1] stood at 38.7 °C. In data set [2], the folding enthalpy was -17.4 kcal/mol.

For the sequence GTTTTAGCGAAAGCTAAC (((..(((....)))))), the Tm in data set [1] is 33 °C. Besides, in data set [2], the folding enthalpy is -13.2 kcal/mol.

Regarding GTTTTCACGAAAGTGAAC (((..(((....)))))), the Tm in data set [1] turned out to be 35.4 °C. In addition, in data set [2], the folding enthalpy was -10.3 kcal/mol.

Consider GTTTTCCGAAAGGACAAC (((.(((....))).))), for which the Tm in data set [1] was 41.7 °C. For the same sequence, the folding enthalpy in data set [2] is -25.8 kcal/mol.

Take GTTTTCCGAAAGGAGAAC (((.(((....))).))): the Tm in data set [1] came to 47.1 °C. The folding enthalpy in data set [2] was -30.4 kcal/mol.

In the case of GTTTTGGGAAACCAAAGC (.(((((....))))).), the Tm in data set [1] is 41 °C. For the same sequence, the folding enthalpy in data set [2] is -29.8 kcal/mol.

For GTTTTGGGAAACCAAGAC ((.((((....)))).)), the Tm in data set [1] is 39 °C. The folding enthalpy in data set [2] was -24.6 kcal/mol.

As for GTTTTGGGAAACTAAAAC (((((.(....).))))), the Tm in data set [1] was determined as 36.6 °C. In addition, the folding enthalpy in data set [2] is -24.3 kcal/mol.

Turning to GTTTTGTCGAAAGACAAC (((..(((....)))))), in data set [1], the Tm amounted to 37.5 °C. Also, in data set [2], the folding enthalpy is -12.8 kcal/mol.

Consider GTTTTTCGAAAGAACAAC (((.(((....))).))), for which the Tm in data set [1] was determined as 34.3 °C. Further, the folding enthalpy in data set [2] is -17.8 kcal/mol.

As for GTTTTTGAAAAAAAAC ((((((....)))))), the Tm in data set [1] amounted to 43.3 °C. Moreover, in data set [2], the folding enthalpy is -27.3 kcal/mol.

For the sequence GTTTTTGGAAACAAAAGC (.(((((....))))).), the Tm in data set [1] was determined as 35.6 °C. The folding enthalpy in data set [2] is -29.6 kcal/mol.

Regarding GTTTTTTCGAAAGAAAAC (((..(((....)))))), the Tm in data set [1] came out at 32.1 °C. Moreover, the folding enthalpy in data set [2] was -19.7 kcal/mol.

Take TAACCGAAAGGTTA (((((....))))): the Tm in data set [1] turned out to be 56.7 °C. Moreover, in data set [2], the folding enthalpy was -15.2 kcal/mol.

TAACTGAAAAGTTA (((((....))))): in data set [1], the Tm was 29.4 °C. The folding enthalpy in data set [2] was -9.74 kcal/mol.

In the case of TACATGAAAATGTA (((((....))))), the Tm in data set [1] is 32.1 °C. Further, in data set [2], the folding enthalpy is -12.7 kcal/mol.

Consider TCACTGAAAAGTGA (((((....))))), for which the Tm in data set [1] turned out to be 43.4 °C. Moreover, the folding enthalpy in data set [2] is -18.7 kcal/mol.

As for TCAGAGAAATCTGA (((((....))))), the Tm in data set [1] stood at 27.6 °C. The folding enthalpy in data set [2] was -9.32 kcal/mol.

As for TCGATGAAAATCGA (((((....))))), the Tm in data set [1] stood at 47.4 °C. Also, the folding enthalpy in data set [2] was -19.5 kcal/mol.

With TCGGAGAAATCCGA (((((....))))), the Tm in data set [1] came to 47.3 °C. For the same sequence, in data set [2], the folding enthalpy is -16.8 kcal/mol.

As to TCGGTGAAAACCGA (((((....))))), the Tm in data set [1] amounted to 53 °C. Further, in data set [2], the folding enthalpy was -17.7 kcal/mol.

For the sequence TCTAGGAAACTAGA (((((....))))), the Tm in data set [1] stood at 29.7 °C. Also, the folding enthalpy in data set [2] is -10.5 kcal/mol.

With TCTCCGAAAGGAGA (((((....))))), the Tm in data set [1] came to 59.5 °C. Also, in data set [2], the folding enthalpy is -17.6 kcal/mol.

As to TCTCTGAAAAGAGA (((((....))))), the Tm in data set [1] amounted to 37.2 °C. Moreover, the folding enthalpy in data set [2] is -12.1 kcal/mol.

On to TGACTGAAAAGTCA (((((....))))), for which the Tm in data set [1] was 46 °C. Further, the folding enthalpy in data set [2] is -23.2 kcal/mol.

Take TGCAAGAAATTGCA (((((....))))): the Tm in data set [1] is 39.7 °C. The folding enthalpy in data set [2] was -17.6 kcal/mol.
